Test results reported in ChEMBL document CHEMBL3856248, “2-Benzylidene-1-indanone derivatives as inhibitors of monoamine oxidase” (Bioorg Med Chem Lett, 2016).

Legend:
Homo sapiens = species: Homo sapiens; assay: Selectivity index, ratio of IC50 for recombinant human MAO-A to IC50 for recombinant human MAO-B
Method in brief: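 Ratio of IC50 for MAO-A to IC50 for MAO-B. Both are from the kynuramine fluorescence assay with recombinant human enzymes (37 °C, 20 min, endpoint 4-hydroxyquinoline).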

[1] = target: T1, Amine oxidase [flavin-containing] B (Homo sapiens, UniProt P27338); assay: Inhibition of recombinant human MAO-B using kynuramine as substrate after 20 mins by fluorescence spectrophotometric analysis
T1 sequence (P27338 whole entry): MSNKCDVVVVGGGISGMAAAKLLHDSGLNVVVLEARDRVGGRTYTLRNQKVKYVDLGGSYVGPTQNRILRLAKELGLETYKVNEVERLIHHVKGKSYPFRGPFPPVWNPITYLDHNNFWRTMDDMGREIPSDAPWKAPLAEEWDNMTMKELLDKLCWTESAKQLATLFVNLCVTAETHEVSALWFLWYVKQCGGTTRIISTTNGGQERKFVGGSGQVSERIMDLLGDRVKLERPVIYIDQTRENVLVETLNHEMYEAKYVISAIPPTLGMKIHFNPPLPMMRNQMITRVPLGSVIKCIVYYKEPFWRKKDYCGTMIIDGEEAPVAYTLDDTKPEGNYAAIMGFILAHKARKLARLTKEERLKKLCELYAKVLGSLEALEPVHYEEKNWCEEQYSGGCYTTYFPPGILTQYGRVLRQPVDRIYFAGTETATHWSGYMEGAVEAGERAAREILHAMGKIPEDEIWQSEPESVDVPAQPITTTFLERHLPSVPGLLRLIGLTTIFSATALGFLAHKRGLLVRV
Method in brief: (§1)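 Recombinant human enzyme incubated with kynuramine and test inhibitor at 37 °C for 20 min; stopped with 2 N NaOH. The 4-hydroxyquinoline product is read at endpoint by fluorescence in alkaline medium. Inhibitor-free controls run each time.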

[2] = target: T2, Amine oxidase [flavin-containing] A (Homo sapiens, UniProt P21397); assay: Inhibition of recombinant human MAO-A using kynuramine as substrate after 20 mins by fluorescence spectrophotometric analysis; method in brief: as §1
T2 sequence (P21397 whole entry): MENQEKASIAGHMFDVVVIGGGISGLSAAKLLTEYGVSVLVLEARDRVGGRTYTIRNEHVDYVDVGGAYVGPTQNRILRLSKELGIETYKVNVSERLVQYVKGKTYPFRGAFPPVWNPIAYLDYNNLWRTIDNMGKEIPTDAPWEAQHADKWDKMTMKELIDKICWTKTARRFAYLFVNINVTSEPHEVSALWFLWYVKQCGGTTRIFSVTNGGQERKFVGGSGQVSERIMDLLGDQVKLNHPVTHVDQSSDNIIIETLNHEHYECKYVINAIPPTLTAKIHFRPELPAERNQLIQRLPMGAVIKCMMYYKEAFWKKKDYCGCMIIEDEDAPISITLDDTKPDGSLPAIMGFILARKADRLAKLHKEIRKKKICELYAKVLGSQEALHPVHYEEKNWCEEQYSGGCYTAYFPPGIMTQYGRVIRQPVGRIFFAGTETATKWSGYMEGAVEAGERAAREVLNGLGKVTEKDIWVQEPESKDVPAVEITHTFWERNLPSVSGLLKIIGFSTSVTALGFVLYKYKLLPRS

[3] = target: T3, Amine oxidase [flavin-containing] B (Rattus norvegicus, UniProt P19643); assay: Inhibition of Sprague-Dawley rat brain mitochondrial MAO-B using DMAPEA as substrate by HPLC analysis
T3 sequence (P19643 whole entry): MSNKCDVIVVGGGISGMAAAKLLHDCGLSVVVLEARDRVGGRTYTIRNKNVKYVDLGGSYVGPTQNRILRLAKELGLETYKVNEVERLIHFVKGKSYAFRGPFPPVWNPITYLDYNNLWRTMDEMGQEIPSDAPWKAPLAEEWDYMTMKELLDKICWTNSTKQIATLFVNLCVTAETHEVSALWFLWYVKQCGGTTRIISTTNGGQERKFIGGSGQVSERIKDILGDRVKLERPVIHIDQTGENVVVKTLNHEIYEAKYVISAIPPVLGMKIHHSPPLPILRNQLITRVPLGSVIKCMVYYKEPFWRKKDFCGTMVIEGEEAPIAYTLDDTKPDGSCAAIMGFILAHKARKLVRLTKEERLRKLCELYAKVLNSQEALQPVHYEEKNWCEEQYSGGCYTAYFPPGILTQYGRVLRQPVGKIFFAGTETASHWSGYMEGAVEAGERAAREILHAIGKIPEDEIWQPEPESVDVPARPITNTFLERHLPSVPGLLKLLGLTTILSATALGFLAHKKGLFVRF

[4] = target: T2, Amine oxidase [flavin-containing] A; assay: Irreversible inhibition of recombinant human MAO-A assessed as residual activity pre-incubated at 4 times IC50 for 15 mins followed by dialysis for 24 hrs and subsequent kynuramine addition measured after 20 mins by fluorescence spectrophotometric analysis relative to untreated control
[5] = target: T2, Amine oxidase [flavin-containing] A; assay: Reversible inhibition of recombinant human MAO-A assessed as residual activity pre-incubated at 4 times IC50 for 15 mins followed by kynuramine addition measured after 20 mins by fluorescence spectrophotometric analysis relative to untreated control
Method in brief: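 Undialysed comparison: MAO-A is pre-incubated 15 min with inhibitor at 4 × IC50 without dialysis. Residual activity is measured after kynuramine addition as in the IC50 assay (37 °C, 20 min, 2 N NaOH stop, fluorescence of 4-hydroxyquinoline). It is expressed relative to the inhibitor-free control.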

[6] = target: T2, Amine oxidase [flavin-containing] A; assay: Reversible inhibition of recombinant human MAO-A assessed as residual activity pre-incubated at 4 times IC50 for 15 mins followed by dialysis for 24 hrs and subsequent kynuramine addition measured after 20 mins by fluorescence spectrophotometric analysis relative to untreated control
[7] = target: T4, Amine oxidase [flavin-containing] A (Rattus norvegicus, UniProt P21396); assay: Inhibition of Wistar rat liver mitochondrial MAO-A using […] as substrate after 1 hr by spectrophotometric analysis
T4 sequence (P21396 whole entry): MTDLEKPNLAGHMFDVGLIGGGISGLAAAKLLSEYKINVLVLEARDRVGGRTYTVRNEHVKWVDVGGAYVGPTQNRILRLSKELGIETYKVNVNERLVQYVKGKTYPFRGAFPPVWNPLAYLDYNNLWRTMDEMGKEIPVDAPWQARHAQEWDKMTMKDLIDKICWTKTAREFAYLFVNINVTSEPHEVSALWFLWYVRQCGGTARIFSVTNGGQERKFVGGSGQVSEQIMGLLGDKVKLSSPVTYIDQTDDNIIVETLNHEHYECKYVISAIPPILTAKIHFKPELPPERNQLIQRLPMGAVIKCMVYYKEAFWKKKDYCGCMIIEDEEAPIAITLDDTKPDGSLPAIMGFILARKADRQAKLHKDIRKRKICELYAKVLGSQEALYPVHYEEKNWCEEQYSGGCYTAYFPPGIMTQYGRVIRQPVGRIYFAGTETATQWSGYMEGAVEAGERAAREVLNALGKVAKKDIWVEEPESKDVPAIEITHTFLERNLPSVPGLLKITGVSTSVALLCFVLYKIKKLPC

## CN(C)c1ccc(/C=C2\Cc3cc(O)ccc3C2=O)cc1
Homo sapiens
  Ratio IC50: 2.2
[1]
  IC50: 768 nM
[2]
  IC50: 1720 nM

## O=C1/C(=C/c2cccc(O)c2)Cc2cc(O)ccc21
Homo sapiens
  Ratio IC50: 1.2
[1]
  IC50: 966 nM
[2]
  IC50: 1200 nM

## O=C1/C(=C/c2ccc(O)cc2)Cc2cc(O)ccc21
Homo sapiens
  Ratio IC50: 0.6
[1]
  IC50: 2740 nM
[2]
  IC50: 1670 nM

## COc1ccc2c(c1)C/C(=C\c1ccccc1)C2=O
Homo sapiens
  Ratio IC50: > 10900
[1]
  IC50: 9.2 nM

## COc1ccc2c(c1)C(=O)/C(=C/c1ccccc1OC)O2
[3]
  IC50: 11600 nM

## N#Cc1ccc(/C=C2\Cc3cc(O)ccc3C2=O)cc1
Homo sapiens
  Ratio IC50: 6.6
[1]
  IC50: 316 nM
[2]
  IC50: 2080 nM

## Cc1ccc(/C=C2\Cc3cc(O)ccc3C2=O)cc1
Homo sapiens
  Ratio IC50: 619
[1]
  IC50: 5.2 nM
[2]
  IC50: 3220 nM

## Cc1cccc(/C=C2\Cc3cc(O)ccc3C2=O)c1
Homo sapiens
  Ratio IC50: 17
[1]
  IC50: 52 nM
[2]
  IC50: 860 nM

## O=C1/C(=C/c2ccc(Br)cc2)Cc2cc(O)ccc21
Homo sapiens
  Ratio IC50: 198
[1]
  IC50: 5.3 nM
[2]
  IC50: 1050 nM

## O=C1/C(=C/c2ccc(F)cc2)Cc2cc(O)ccc21
Homo sapiens
  Ratio IC50: 14
[1]
  IC50: 47 nM
[2]
  IC50: 679 nM

## O=C1/C(=C/c2cccc(F)c2)Cc2cc(O)ccc21
Homo sapiens
  Ratio IC50: 5.5
[1]
  IC50: 84 nM
[2]
  IC50: 458 nM

## O=C1/C(=C/c2ccccc2)Cc2cc(O)ccc21
Homo sapiens
  Ratio IC50: 5.2
[1]
  IC50: 376 nM
[2]
  IC50: 1940 nM

## N#Cc1cccc(/C=C2\Cc3cc(O)ccc3C2=O)c1
Homo sapiens
  Ratio IC50: 3.4
[1]
  IC50: 130 nM
[2]
  IC50: 444 nM

## C#CCN(C)Cc1ccccc1 [PARGYLINE]
[4]
  Activity: 1.7%

## O=C1/C(=C/c2ccccc2)Cc2ccc(O)cc21
Homo sapiens
  Ratio IC50: 0.2
[1]
  IC50: 2420 nM
[2]
  IC50: 440 nM

## CN(C)c1ccc(/C=C2\Cc3ccccc3C2=O)cc1
Homo sapiens
  Ratio IC50: 49
[1]
  IC50: 31 nM
[2]
  IC50: 1520 nM

## COc1ccc2c(c1)C/C(=C\c1ccc(N(C)C)cc1)C2=O
Homo sapiens
  Ratio IC50: 192
[1]
  IC50: 60 nM
[2]
  IC50: 11500 nM

## O=C1/C(=C/c2ccc(Cl)c(Cl)c2)Cc2cc(O)ccc21
Homo sapiens
  Ratio IC50: 17
[1]
  IC50: 14 nM
[2]
  IC50: 235 nM

## CC(C)c1ccc(/C=C2\Cc3cc(O)ccc3C2=O)cc1
Homo sapiens
  Ratio IC50: 4.5
[1]
  IC50: 215 nM
[2]
  IC50: 961 nM

## O=C1/C(=C/c2ccccc2)Cc2ccccc21
Homo sapiens
  Ratio IC50: 2.1
[1]
  IC50: 2570 nM
[2]
  IC50: 5430 nM

## O=C1/C(=C/c2cccc(Br)c2)Cc2cc(O)ccc21
[5]
  Activity: 50%
Homo sapiens
  Ratio IC50: 10
[1]
  IC50: 13 nM
[2]
  IC50: 131 nM
[6]
  Activity: 99%

## COc1cccc(/C=C2\Cc3cc(O)ccc3C2=O)c1
Homo sapiens
  Ratio IC50: 2.5
[1]
  IC50: 471 nM
[2]
  IC50: 1190 nM

## O=C(/C=C/c1ccc(O)cc1)c1ccc(O)cc1O [ISOLIQUIRITIGENIN]
[7]
  IC50: 17300 nM

## O=C1/C(=C/c2ccc(Cl)cc2)Cc2cc(O)ccc21
Homo sapiens
  Ratio IC50: 57
[1]
  IC50: 13 nM
[2]
  IC50: 741 nM

## O=C1/C(=C/c2cccc(Cl)c2)Cc2cc(O)ccc21
Homo sapiens
  Ratio IC50: 5.2
[1]
  IC50: 30 nM
[2]
  IC50: 157 nM
